# Assay results taken from ChEMBL document CHEMBL1255444, “In vitro antibacterial activities of JNJ-Q2, a new broad-spectrum fluoroquinolone” (Antimicrob Agents Chemother, 2010).
# Calls of active or inactive are those of the source. No cut-off for these calls is given here.
# Columns and labels:
# [1] = tested on: Providencia stuartii; experiment: Ratio of Moxifloxacin MIC90 to compound MIC90 for Providencia stuartii; type: functional
# [2] = tested on: Streptococcus pneumoniae; experiment: Antibacterial activity against Streptococcus pneumoniae isolate OC6608 assessed as log reduction in bacterial growth at 2 times MIC measured at 24 hrs by time-kill assay; type: functional
# In short: (§1)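 Drug was diluted from 50× stocks made in water or acidified water. Samples were taken at 6 and 24 h and serially diluted onto TSA-5% sheep blood plates. Plates were incubated 20–24 h at 37°C in 5% CO2 before counting CFU. Log10 titer change is given relative to the starting inoculum.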
# [3] = Dissociation constant, pKa of the compound; type: physicochemical
# [4] = Distribution coefficient, log D of the compound; type: physicochemical; details: octanol/water
# [5] = tested on: Streptococcus pneumoniae; experiment: Antibacterial activity against penicillin-resistant Streptococcus pneumoniae by broth microdilution method; type: functional, organism-based
# In short: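 CLSI M07-A7 broth microdilution MIC in cation-adjusted Mueller-Hinton medium. For S. pneumoniae the medium was supplemented with 5% lysed horse blood. CLSI quality-control strains were included as appropriate.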
# [6] = tested on: Streptococcus pneumoniae; experiment: Antibacterial activity against ciprofloxacin-resistant Streptococcus pneumoniae by broth microdilution method; type: functional
# In short: (§2)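 CLSI M07-A7 broth microdilution MIC. Medium was cation-adjusted Mueller-Hinton broth. For S. pneumoniae it was Mueller-Hinton supplemented with 5% lysed horse blood. CLSI quality-control strains were included as appropriate.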
# [7] = tested on: Staphylococcus aureus; experiment: Antibacterial activity against methicillin-susceptible Staphylococcus aureus by broth microdilution method; type: functional
# [8] = tested on: Staphylococcus epidermidis; experiment: Antibacterial activity against methicillin-resistant Staphylococcus epidermidis by broth microdilution method; type: functional
# [9] = tested on: Streptococcus pyogenes; experiment: Antibacterial activity against Streptococcus pyogenes by broth microdilution method; type: functional
# In short: (§3)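 MICs by CLSI M07-A7 broth microdilution in cation-adjusted Mueller-Hinton medium. For S. pneumoniae the medium was supplemented with 5% lysed horse blood. CLSI quality control strains were run alongside as appropriate.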
# [10] = tested on: Streptococcus agalactiae; experiment: Antibacterial activity against Streptococcus agalactiae by broth microdilution method; type: functional; in short: as §3
# [11] = tested on: Enterococcus faecium; experiment: Antibacterial activity against Enterococcus faecium by broth microdilution method; type: functional; in short: as §3
# [12] = tested on: Enterobacter cloacae; experiment: Antibacterial activity against Enterobacter cloacae by broth microdilution method; type: functional
# [13] = tested on: Klebsiella pneumoniae; experiment: Antibacterial activity against Klebsiella pneumoniae by broth microdilution method; type: functional; in short: as §3
# [14] = tested on: Citrobacter freundii; experiment: Antibacterial activity against Citrobacter freundii by broth microdilution method; type: functional; in short: as §3
# [15] = tested on: Streptococcus pneumoniae; experiment: Ratio of Levofloxacin MIC90 to compound MIC90 for ciprofloxacin-resistant Streptococcus pneumoniae; type: functional
# [16] = tested on: Streptococcus pneumoniae; experiment: Ratio of Gemifloxacin MIC90 to compound MIC90 for ciprofloxacin-resistant Streptococcus pneumoniae; type: functional
# [17] = tested on: Streptococcus pneumoniae; experiment: Antibacterial activity against Streptococcus pneumoniae isolate OC7189 assessed as log reduction in bacterial growth at 2 times MIC measured at 24 hrs by time-kill assay; type: functional; in short: as §1
# [18] = tested on: Streptococcus pneumoniae; experiment: Antibacterial activity against Streptococcus pneumoniae isolate OC7376 assessed as log reduction in bacterial growth at 2 times MIC measured at 6 hrs by time-kill assay; type: functional; in short: as §1
# [19] = tested on: Streptococcus pneumoniae; experiment: Antibacterial activity against Streptococcus pneumoniae isolate OC6790 assessed as log reduction in bacterial growth at 4 times MIC measured at 6 hrs by time-kill assay; type: functional; in short: as §1
# [20] = tested on: Streptococcus pneumoniae; experiment: Antibacterial activity against Streptococcus pneumoniae isolate OC6585 assessed as log reduction in bacterial growth at 2 times MIC measured at 24 hrs by time-kill assay; type: functional; in short: as §1
# [21] = tested on: Streptococcus pneumoniae; experiment: Antibacterial activity against Streptococcus pneumoniae isolate OC6585 assessed as log reduction in bacterial growth at 4 times MIC measured at 24 hrs by time-kill assay; type: functional; in short: as §1
# [22] = tested on: Streptococcus pneumoniae; experiment: Antibacterial activity against Streptococcus pneumoniae isolate OC6610 by broth microdilution method; type: functional; in short: as §2
# [23] = tested on: Staphylococcus aureus; experiment: Antibacterial activity against methicillin-resistant Staphylococcus aureus isolate OC11223 by broth microdilution method; type: functional; in short: as §2
# [24] = tested on: Staphylococcus aureus; experiment: Antibacterial activity against methicillin-resistant Staphylococcus aureus isolate OC8525 harboring wild type quinolone resistance-determining region by broth microdilution method; type: functional
# [25] = tested on: Staphylococcus aureus; experiment: Antibacterial activity against methicillin-resistant Staphylococcus aureus isolate OC11696 by broth microdilution method; type: functional; in short: as §2
# [26] = tested on: Staphylococcus aureus; experiment: Antibacterial activity against methicillin-resistant Staphylococcus aureus isolate OC4222 harboring gyrA S84L and parC S80F mutant gene by broth microdilution method; type: functional; in short: as §2
# [27] = tested on: Staphylococcus aureus; experiment: Antibacterial activity against methicillin-resistant Staphylococcus aureus isolate OC11521 harboring gyrA S84L/S85P, parC E84G mutant gene by broth microdilution method; type: functional; in short: as §2
# [28] = tested on: Staphylococcus aureus; experiment: Antibacterial activity against methicillin-resistant Staphylococcus aureus isolate OC11223 assessed as log reduction in bacterial growth at 2 times MIC measured at 24 hrs by time-kill assay; type: functional
# In short: (§4)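 Overnight MRSA cultures were diluted into fresh cation-adjusted Mueller-Hinton broth to about 5 × 10^6 CFU/ml. […] Samples were plated serially diluted on trypticase soy agar, and CFU were counted after 20-24 h at 37°C. Value is the log10 decrease at 24 h from the starting inoculum; detection limit 100 CFU.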
# [29] = tested on: Staphylococcus aureus; experiment: Antibacterial activity against methicillin-resistant Staphylococcus aureus isolate OC11223 assessed as log reduction in bacterial growth at 4 times MIC measured at 24 hrs by time-kill assay; type: functional; in short: as §4
# [30] = tested on: Staphylococcus aureus; experiment: Antibacterial activity against methicillin-resistant Staphylococcus aureus isolate OC8525 harboring wild type quinolone resistance-determining region assessed as log reduction in bacterial growth at 2 times MIC measured at 24 hrs by time-kill assay; type: functional; in short: as §4
# [31] = tested on: Staphylococcus aureus; experiment: Antibacterial activity against methicillin-resistant Staphylococcus aureus isolate OC12501 assessed as log reduction in bacterial growth at 2 times MIC measured at 24 hrs by time-kill assay; type: functional; in short: as §4
# [32] = tested on: Staphylococcus aureus; experiment: Antibacterial activity against methicillin-resistant Staphylococcus aureus isolate OC12501 assessed as log reduction in bacterial growth at 4 times MIC measured at 24 hrs by time-kill assay; type: functional; in short: as §4
# [33] = tested on: Staphylococcus aureus; experiment: Antibacterial activity against methicillin-resistant Staphylococcus aureus isolate OC8530 harboring gyrA S84L and parC I143V mutant gene assessed as log reduction in bacterial growth at 4 times MIC measured at 24 hrs by time-kill assay; type: functional
# In short: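 Time-kill in cation-adjusted Mueller-Hinton broth. […] Samples were taken up to 24 h, serially diluted onto TSA and counted after 20–24 h at 37°C. Result is log10 decrease at 24 h from the starting inoculum; detection limit 100 CFU.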
# [34] = tested on: Staphylococcus aureus; experiment: Antibacterial activity against methicillin-resistant Staphylococcus aureus isolate OC2838 assessed as log reduction in bacterial growth at 2 times MIC measured at 24 hrs by time-kill assay; type: functional; in short: as §4
# [35] = tested on: Staphylococcus aureus; experiment: Antibacterial activity against methicillin-resistant Staphylococcus aureus isolate OC17042 harboring gyrA S84L/G106D, parC S80F and parE D732N mutant gene assessed as log reduction in bacterial growth at 2 times MIC measured at 24 hrs by time-kill assay; type: functional; in short: as §4
# [36] = tested on: Staphylococcus aureus; experiment: Antibacterial activity against methicillin-resistant Staphylococcus aureus isolate OC11521 harboring gyrA S84L/S85P, parC E84G mutant gene assessed as log reduction in bacterial growth at 4 times MIC measured at 24 hrs by time-kill assay; type: functional; in short: as §4
compound,measurement,setting,value
COc1c(N2CCC/C(=C(\F)CN)C2)c(F)cc2c(=O)c(C(=O)O)cn(C3CC3)c12 [ACORAFLOXACIN],Ratio,[1],16
same,deltalog10CFU/ml,[2],5.8
same,pKa,[3],6.13
same,logD,[4],0.37
same,Activity,[5],Active
same,MIC50,[6],0.12 µg/mL
same,MIC90,[6],0.25 µg/mL
same,MIC50,[7],0.015 µg/mL
same,MIC90,[7],0.015 µg/mL
same,MIC50,[8],0.12 µg/mL
same,MIC90,[8],0.25 µg/mL
same,MIC,[9],0.008 µg/mL
same,MIC50,[9],0.008 µg/mL
same,MIC90,[9],0.015 µg/mL
same,MIC50,[10],0.015 µg/mL
same,MIC90,[10],0.015 µg/mL
same,MIC50,[11],0.5 µg/mL
same,MIC90,[11],4 µg/mL
same,MIC50,[12],0.12 µg/mL
same,MIC90,[12],0.12 µg/mL
same,MIC50,[13],0.12 µg/mL
same,MIC90,[13],0.25 µg/mL
same,MIC50,[14],2 µg/mL
same,MIC90,[14],8 µg/mL
same,Ratio,[15],9
same,Ratio,[16],9
same,deltalog10CFU/ml,[17],7.5
same,deltalog10CFU/ml,[18],4.4
same,deltalog10CFU/ml,[19],3.6
same,deltalog10CFU/ml,[20],6.6
same,deltalog10CFU/ml,[21],6.6
same,MIC,[22],0.5 µg/mL
same,MIC,[23],0.008 µg/mL
same,MIC,[24],0.008 µg/mL
same,MIC,[25],0.06 µg/mL
same,MIC,[26],0.5 µg/mL
same,MIC,[27],1 µg/mL
same,deltalog10CFU/ml,[28],2.5
same,deltalog10CFU/ml,[29],3.9
same,deltalog10CFU/ml,[30],5.1
same,deltalog10CFU/ml,[31],6.2
same,deltalog10CFU/ml,[32],6.2
same,deltalog10CFU/ml,[33],6.3
same,deltalog10CFU/ml,[34],4.1
same,deltalog10CFU/ml,[35],3.8
same,deltalog10CFU/ml,[36],2.3
